Data as given in ChEMBL document CHEMBL2034980, “N⁴-Phenyl-substituted 2-acetylpyridine thiosemicarbazones: cytotoxicity against human tumor cells, structure-activity relationship studies and investigation on the mechanism of action” (Bioorg Med Chem, 2012).
pIC50: −log10 of the molar value. The source made the active and inactive calls. The calls are words filed in the database; no cut-off is given here.

Key:
MCF7 [1] = experiment: Cytotoxicity against human MCF7 cells after 48 hrs by MTT assay; assay type: functional, cell-based; details: for IC50 / pIC50: MCF7, 48 h; for IC50: read-out: pIC50 (converted); for pIC50: read-out: IC50
Summary of the method: (§1)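 MTT assay. Cells were grown in DMEM with 10% FBS and penicillin/streptomycin at 37 °C under 5% CO2, seeded at 1–2×10^3 cells/well and treated 12 h later with 1×10^-12 to 1×10^-5 M ([…] from DMSO stock, final DMSO <0.5%) for 48 h. MTT was added at 0.5 mg mL⁻¹, formazan dissolved in DMSO and read at 570 nm. IC50 is the concentration giving 50% cytotoxicity. Quadruplicates, ≥3 independent experiments.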

T98G [2] = experiment: Cytotoxicity against human T98G cells expressing mutant p53 after 48 hrs by MTT assay; assay type: functional, cell-based; details: for IC50: read-out: pIC50 (converted); for pIC50: read-out: IC50; summary of the method: as §1
[3] = (§2) Cytotoxicity against human U87 cells expressing wild-type p53 after 48 hrs by MTT assay; assay type: functional, cell-based, U-87MG ATCC; details: U-87 MG; for IC50: read-out: pIC50 (converted); for pIC50: read-out: IC50; summary of the method: as §1
MCF7 [4] = experiment: Induction of apoptosis in human MCF7 cells assessed as membrane blebbing at 1 uM after 48 hrs by DAPI staining; assay type: functional, cell-based
U-87MG ATCC [5] = experiment: Induction of apoptosis in human U87 cells assessed as cell shrinkage at 1 uM after 48 hrs by DAPI staining; assay type: functional, cell-based
U-87MG ATCC [6] = experiment: Induction of apoptosis in human U87 cells assessed as irregularities in cellular shape at 1 uM after 48 hrs by DAPI staining; assay type: functional, cell-based
U-87MG ATCC [7] = experiment: Induction of apoptosis in human U87 cells assessed as chromatin condensation at 1 uM after 48 hrs by acridine orange/ethidium bromide staining-based microscopy; assay type: functional, cell-based
Summary of the method: (§3)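 After 48 h at 1 μM, cells were incubated for 15 min in serum-free medium containing 1 μg mL⁻¹ acridine orange and 1 μg mL⁻¹ ethidium bromide. The medium was removed and cells imaged by inverted fluorescence microscopy (530–650 nm). Green/orange nuclear patterns and acidic cytoplasmic vacuoles were scored.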

U-87MG ATCC [8] = experiment: Induction of apoptosis in human U87 cells assessed as membrane blebbing at 1 uM after 48 hrs by DAPI staining; assay type: functional, cell-based
[9] = Haemolytic activity in human RBC after 1 hr by photometry; assay type: ADME, cell-based; details: Erythrocyte
Summary of the method: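 Human EDTA blood was spun at 700xg for 10 min and the erythrocytes washed three times in cold PBS pH 7.4, then resuspended in it. Cells were incubated with varying compound concentrations for 1 h at 37 °C with shaking. After centrifugation, released haemoglobin was read at 540 nm to give the IC50. Mean ± SD, n = 4.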

U-87MG ATCC [10] = experiment: Induction of apoptosis in human U87 cells assessed as appearance of autophagolysosomes at 1 uM after 48 hrs by acridine orange/ethidium bromide staining-based microscopy; assay type: functional, cell-based; summary of the method: as §3
U-87MG ATCC [11] = experiment: Induction of apoptosis in human U87 cells assessed as chromatin condensation at 1 uM after 48 hrs by DAPI staining; assay type: functional, cell-based
Summary of the method: (§4)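 Cells were treated at 1 μM for 48 h, washed in PBS and fixed in 70% methanol for 30 min at room temperature. They were stained with 0.4 μg mL⁻¹ DAPI for 1 h in the dark, and nuclear condensation and fragmentation were scored by fluorescence microscopy (385–410 nm).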

MCF7 [12] = experiment: Induction of apoptosis in human MCF7 cells assessed as DNA fragmentation at 1 uM after 48 hrs by DAPI staining; assay type: functional, cell-based; summary of the method: as §4
T98G [13] = experiment: Induction of apoptosis in human T98G cells assessed as irregularities in cellular shape at 1 uM after 48 hrs by DAPI staining; assay type: functional, cell-based
MCF7 [14] = experiment: Induction of apoptosis in human MCF7 cells assessed as chromatin condensation at 1 uM after 48 hrs by DAPI staining; assay type: functional, cell-based; summary of the method: as §4
MCF7 [15] = experiment: Induction of apoptosis in human MCF7 cells assessed as chromatin condensation at 1 uM after 48 hrs by acridine orange/ethidium bromide staining-based microscopy; assay type: functional, cell-based; summary of the method: as §3
MCF7 [16] = experiment: Induction of apoptosis in human MCF7 cells assessed as irregularities in cellular shape at 1 uM after 48 hrs by DAPI staining; assay type: functional, cell-based
T98G [17] = experiment: Induction of apoptosis in human T98G cells assessed as membrane blebbing at 1 uM after 48 hrs […]; assay type: functional, cell-based
MCF7 [18] = experiment: Induction of apoptosis in human MCF7 cells assessed as cell shrinkage at 1 uM after 48 hrs by DAPI staining; assay type: functional, cell-based
T98G [19] = experiment: Induction of apoptosis in human T98G cells assessed as appearance of autophagolysosomes at 1 uM after 48 hrs by acridine orange/ethidium bromide staining-based microscopy; assay type: functional, cell-based; summary of the method: as §3
MCF7 [20] = experiment: Induction of apoptosis in human MCF7 cells assessed as appearance of autophagolysosomes at 1 uM after 48 hrs by acridine orange/ethidium bromide staining-based microscopy; assay type: functional, cell-based; summary of the method: as §3
U-87MG ATCC [21] = experiment: Induction of apoptosis in human U87 cells assessed as DNA fragmentation at 1 uM after 48 hrs by DAPI staining; assay type: functional, cell-based; summary of the method: as §4
T98G [22] = experiment: Induction of apoptosis in human T98G cells assessed as cell shrinkage at 1 uM after 48 hrs by DAPI staining; assay type: functional, cell-based
T98G [23] = experiment: Induction of apoptosis in human T98G cells assessed as DNA fragmentation at 1 uM after 48 hrs by DAPI staining; assay type: functional, cell-based; summary of the method: as §4
T98G [24] = experiment: Induction of apoptosis in human T98G cells assessed as chromatin condensation at 1 uM after 48 hrs by acridine orange/ethidium bromide staining-based microscopy; assay type: functional, cell-based; summary of the method: as §3
T98G [25] = experiment: Induction of apoptosis in human T98G cells assessed as chromatin condensation at 1 uM after 48 hrs by DAPI staining; assay type: functional, cell-based; summary of the method: as §4
U-87MG ATCC [26] = experiment: as §2; assay type: functional, cell-based; summary of the method: as §1

C/C(=N\NC(=S)Nc1ccc([N+](=O)[O-])cc1)c1ccccn1
IC50 (MCF7 [1]): 52 nM
IC50 (T98G [2]): 140 nM
IC50 [3]: 160 nM

CC(=NNC(=S)Nc1ccccc1)c1ccccn1 (mixture of isomers)
Activity (MCF7 [4]): Active
Activity (U-87MG ATCC [5]): Active
Activity (MCF7 [1]): Dose-dependent effect
pIC50 (MCF7 [1]): 9.74
Activity (U-87MG ATCC [6]): Active
Activity (U-87MG ATCC [7]): Active
Activity (U-87MG ATCC [8]): Active
pIC50 [9]: < 5.00
Activity (U-87MG ATCC [10]): Active
Activity (U-87MG ATCC [11]): Active
Activity (MCF7 [12]): Active
Activity (T98G [13]): Active
Activity (MCF7 [14]): Active
Activity (MCF7 [15]): Active
Activity (MCF7 [16]): Active
Activity (T98G [17]): Active
Activity (MCF7 [18]): Active
Activity (T98G [2]): Dose-dependent effect
pIC50 (T98G [2]): 8.17
Activity (T98G [19]): Active
Activity (MCF7 [20]): Active
Activity (U-87MG ATCC [21]): Active
Activity (T98G [22]): Active
Activity (T98G [23]): Active
Activity (T98G [24]): Active
Activity (T98G [25]): Active
Activity (U-87MG ATCC [26]): Dose-dependent effect
pIC50 [3]: 8.85

C/C(=N/NC(=S)Nc1cccc(F)c1)c1ccccn1
IC50 (MCF7 [1]): 8.99 nM
IC50 (T98G [2]): 12 nM
IC50 [3]: 18 nM

C/C(=N\NC(=S)Nc1ccccc1[N+](=O)[O-])c1ccccn1
IC50 (MCF7 [1]): 5.7 nM
IC50 (T98G [2]): 6.61 nM
IC50 [3]: 4.3 nM

C/C(=N\NC(=S)Nc1ccccc1Cl)c1ccccn1
IC50 (MCF7 [1]): 0.16 nM
IC50 (T98G [2]): 1.1 nM
IC50 [3]: 2.6 nM

C/C(=N\NC(=S)Nc1ccccc1F)c1ccccn1
IC50 (MCF7 [1]): 0.39 nM
IC50 (T98G [2]): 3.1 nM
IC50 [3]: 5 nM

CC(=NNC(S)=Nc1ccccc1Cl)c1ccccn1 (mixture of isomers)
Activity (MCF7 [4]): Active
Activity (U-87MG ATCC [5]): Active
Activity (MCF7 [1]): Dose-dependent effect
pIC50 (MCF7 [1]): 9.80
Activity (U-87MG ATCC [6]): Active
Activity (U-87MG ATCC [7]): Active
Activity (U-87MG ATCC [8]): Active
pIC50 [9]: < 5.00
Activity (U-87MG ATCC [10]): Active
Activity (U-87MG ATCC [11]): Active
Activity (MCF7 [12]): Active
Activity (T98G [13]): Active
Activity (MCF7 [14]): Active
Activity (MCF7 [15]): Active
Activity (MCF7 [16]): Active
Activity (T98G [17]): Active
Activity (MCF7 [18]): Active
Activity (T98G [2]): Dose-dependent effect
pIC50 (T98G [2]): 8.96
Activity (T98G [19]): Active
Activity (MCF7 [20]): Active
Activity (U-87MG ATCC [21]): Active
Activity (T98G [22]): Active
Activity (T98G [23]): Active
Activity (T98G [24]): Active
Activity (T98G [25]): Active
Activity (U-87MG ATCC [26]): Dose-dependent effect
pIC50 [3]: 8.59

C/C(=N\NC(=S)Nc1cccc([N+](=O)[O-])c1)c1ccccn1
IC50 (MCF7 [1]): 38 nM
IC50 (T98G [2]): 140 nM
IC50 [3]: 69 nM

COc1cc([C@@H]2c3cc4c(cc3[C@@H](O[C@@H]3O[C@@H]5CO[C@@H](C)O[C@H]5[C@H](O)[C@H]3O)[C@H]3COC(=O)[C@H]23)OCO4)cc(OC)c1O [ETOPOSIDE]
pIC50 (MCF7 [1]): 6.32
pIC50 (T98G [2]): 6.34
pIC50 [3]: 6.21

CC(=NNC(=S)Nc1cccc(F)c1)c1ccccn1 (mixture of isomers)
Activity (MCF7 [4]): Active
Activity (U-87MG ATCC [5]): Active
Activity (MCF7 [1]): Dose-dependent effect
pIC50 (MCF7 [1]): 8.05
Activity (U-87MG ATCC [6]): Active
Activity (U-87MG ATCC [7]): Active
Activity (U-87MG ATCC [8]): Active
pIC50 [9]: < 5.00
Activity (U-87MG ATCC [10]): Active
Activity (U-87MG ATCC [11]): Active
Activity (MCF7 [12]): Active
Activity (T98G [13]): Active
Activity (MCF7 [14]): Active
Activity (MCF7 [15]): Active
Activity (MCF7 [16]): Active
Activity (T98G [17]): Active
Activity (MCF7 [18]): Active
Activity (T98G [2]): Dose-dependent effect
pIC50 (T98G [2]): 7.92
Activity (T98G [19]): Active
Activity (MCF7 [20]): Active
Activity (U-87MG ATCC [21]): Active
Activity (T98G [22]): Active
Activity (T98G [23]): Active
Activity (T98G [24]): Active
Activity (T98G [25]): Active
Activity (U-87MG ATCC [26]): Dose-dependent effect
pIC50 [3]: 7.74

C/C(=N/NC(=S)Nc1cccc(I)c1)c1ccccn1
IC50 (MCF7 [1]): 45 nM
IC50 (T98G [2]): 61 nM
IC50 [3]: 83.9 nM

C/C(=N/NC(=S)Nc1ccccc1Cl)c1ccccn1
IC50 (MCF7 [1]): 0.16 nM
IC50 (T98G [2]): 1.1 nM
IC50 [3]: 2.6 nM

C/C(=N/NC(=S)Nc1ccc(I)cc1)c1ccccn1
IC50 (MCF7 [1]): 6.61 nM
IC50 (T98G [2]): 64 nM
IC50 [3]: 59 nM

C/C(=N\NC(=S)Nc1ccccc1I)c1ccccn1
IC50 (MCF7 [1]): 4.1 nM
IC50 (T98G [2]): 8.09 nM
IC50 [3]: 6.1 nM

C/C(=N/NC(=S)Nc1ccc([N+](=O)[O-])cc1)c1ccccn1
IC50 (MCF7 [1]): 52 nM
IC50 (T98G [2]): 140 nM
IC50 [3]: 160 nM
